Broadly, the MIC is the lowest concentration that inhibits growth of the organism. Usually CC50 stands for the concentration giving 50% cytotoxicity.

The structures appear in SMILES notation. Values after ≈ are worked out from the molar mass of the structure shown. Active and inactive are the calls of the source. No cut-off for these calls is given here.

Data set [1] relates to Mycobacterium tuberculosis. Put plainly: Antitubercular activity against Mycobacterium tuberculosis H37Rv after 24 hrs by BACTEC radiometric susceptibility assay. It counts as functional. The essentials: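 BACTEC radiometric assay in 7H12 (12B) medium with 14C-palmitic acid as substrate; 14CO2 output read daily as Growth Index (GI) at 37 °C ± 1 °C. H37Rv inoculum grown in 12B vial to GI around 300. Compounds dissolved in DMSO. Control vial held 1:100 diluted bacterial suspension. Reading continued until control GI reached 30 or more. Daily change in GI compared with control to set susceptibility and MIC.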

Data set [2] in a line: Cytotoxicity against african green monkey Vero cells after 24 hrs by resazurin assay. The format is cell-based. The following applies: chlorocebus sabaeus. The essentials:
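Vero cells (ATCC CCL-81) seeded overnight at 1 × 10⁴–[…] cells/well in RPMI with 10% heat-inactivated FBS, 37 °C, 5% CO2. Exposed in triplicate to serial dilutions, 100 to 1.56 µg/mL. Resazurin (0.1%) added for 4–5 h. Read visually (purple to pink or colourless) and by fluorescence, excitation 530 nm, emission 590 nm.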

Data set [3] is described as follows: Selectivity index, ratio of CC50 for african green monkey Vero cells to MIC for Mycobacterium tuberculosis H37Rv. The format is functional.
Data set [4] relates to Mycobacterium tuberculosis. Put plainly: Antitubercular activity against Mycobacterium tuberculosis H37Rv at 25 ug/mL after 24 hrs by BACTEC radiometric susceptibility assay. The format is functional, organism-based.
Data set [5] has as its system Mycobacterium tuberculosis. Put plainly: Antitubercular activity against Mycobacterium tuberculosis H37Rv at 50 ug/mL after 24 hrs by BACTEC radiometric susceptibility assay. It counts as functional, organism-based.
The test system of data set [6] is Mycobacterium tuberculosis. Put plainly: Antitubercular activity against Mycobacterium tuberculosis H37Rv infected in mouse J774A.1 cells assessed as growth index at 2 times MIC after 8 days by BACTEC radiometric susceptibility assay. It counts as functional. The essentials: (§1)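 J774A.1 murine macrophages infected with H37Rv (grown in 7H9 with BSA, dextrose, catalase, washed in serum-free RPMI) at MOI 1:20 for 6 h, 37 °C, 5% CO2. Seeded in triplicate, 5 × 10⁵ cells/well. Daily medium change with complete RPMI containing compound at 1× or 2× MIC. Cells lysed with 0.05% SDS on day 0 and day 6. Lysates inoculated into BACTEC vials, GI followed over 8 days.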

Data set [7] has as its system Mycobacterium tuberculosis. Briefly: Antitubercular activity against Mycobacterium tuberculosis H37Rv infected in mouse J774A.1 cells assessed as growth index at MIC after 8 days by BACTEC radiometric susceptibility assay. It counts as functional. The essentials:
as §1

Data set [8] has as its system Mycobacterium tuberculosis. Put plainly: Antitubercular activity against drug-sensitive Mycobacterium tuberculosis 2280 after 24 hrs by BACTEC radiometric susceptibility assay. It counts as functional. The note with it: Mycobacterium tuberculosis, 2280, 24 h.

The compound `CC(C)CCO[C@@H]1C=C([C@H](O)c2ccc(C#N)cc2)C(=O)[C@@H](COC(=O)C(C)(C)C)O1` displayed a minimal inhibitory concentration (MIC) in data set [1] of 6.25 µg/mL (≈ 14.6 µM). On the same count and under the same terms, the result for `O=C1C=C[C@@H](OCC2CC2)O[C@@H]1CO` reads 25 µg/mL (≈ 126 µM).

In turn, `CC(C)CO[C@@H]1C=CC(=O)[C@@H](COC(=O)C(C)(C)C)O1` gave a CC50 at 24 h in data set [2] of 28.2 µM. For the same compound, in data set [1], 3.12 µg/mL (≈ 11 µM) was the least that counted as inhibitory (MIC). Moreover, in data set [3], the “Selectivity Index” value amounted to 2.56. As for `COc1ccc(O[C@@H]2C=CC(=O)[C@@H](COC(=O)C(C)(C)C)O2)cc1`, the MIC in data set [1] was 6.25 µg/mL (≈ 18.7 µM). `CC(C)CO[C@@H]1C=CC(=O)[C@@H](CO)O1` gave a minimum inhibitory concentration (MIC) in data set [1] of 12.5 µg/mL (≈ 62.4 µM). The same measure, in the same setting: the result for `CC(C)CCO[C@@H]1C=CC(=O)[C@@H](CO)O1` reads 6.25 µg/mL (≈ 29.2 µM). With `CCCCCCCCCCO[C@@H]1C=CC(=O)[C@@H](CO)O1`, in data set [1], the lowest concentration to inhibit growth (MIC) was 12.5 µg/mL (≈ 44 µM). Still for that read-out and setting: the result for `CC(C)CCO[C@@H]1C=C([C@H](O)c2ccc([N+](=O)[O-])cc2[N+](=O)[O-])C(=O)[C@@H](COC(=O)C(C)(C)C)O1` reads 6.25 µg/mL (≈ 12.6 µM); that for `CCCCCCCCCCO[C@@H]1C=C([C@H](O)c2ccc(C#N)cc2)C(=O)[C@@H](COC(=O)C(C)(C)C)O1`, 12.5 µg/mL (≈ 25 µM). Turning to `COc1ccc(O[C@@H]2C=CC(=O)[C@@H](CO)O2)cc1`, in data set [4], the outcome was inactive. In the case of `CC(C)CCO[C@@H]1C=C[C@H](O)[C@@H](CO)O1`, the outcome in data set [5] was inactive. For the compound `CCCCCCCCCCO[C@@H]1C=C([C@H](O)c2ccc([N+](=O)[O-])cc2)C(=O)[C@@H](COC(C)=O)O1`, the lowest concentration to inhibit growth in data set [1] (MIC) was 25 µg/mL (≈ 52.4 µM). On to `CCCCCO[C@@H]1C=CC(=O)[C@@H](COC(=O)C(C)(C)C)O1`, for which, in data set [2], the cytotoxic concentration (CC50) at 24 h came out at 7.38 µM. Besides, in data set [1], the MIC came out at 1.56 µg/mL (≈ 5.23 µM). Moreover, the “Selectivity Index” value in data set [3] is given as 1.41. The like results for `CC(C)(C)C(=O)OC[C@H]1O[C@H](OCC2CC2)C=CC1=O` were, in that order, 77.2 µM, 3.12 µg/mL (≈ 11.1 µM) and 6.96.

`CC(C)CCO[C@@H]1C=CC(=O)[C@@H](CC#N)O1` came in with an MIC in data set [1] of 12.5 µg/mL (≈ 56 µM). On the same count and under the same terms, the result for `CC(=O)OC[C@H]1O[C@H](OC(C)(C)C)C=CC1=O` reads 6.25 µg/mL (≈ 25.8 µM). As for `CC(=O)OC[C@H]1O[C@H](OC(C)C)C=CC1=O`, in data set [2], it took 104 µM to reach half-maximal cytotoxicity (CC50 at 24 h). Also, inhibition of growth in data set [1] (MIC) required 3.12 µg/mL (≈ 13.7 µM). Moreover, in data set [3], the “Selectivity Index” value is 7.6.

In data set [1], `CC(C)CCO[C@@H]1C=CC(=O)[C@@H](CO[Si](C)(C)C(C)(C)C)O1` showed a minimum inhibitory concentration (MIC) of 12.5 µg/mL (≈ 38 µM). Still for that read-out and setting: the result for `CO[C@@H]1C=CC(=O)[C@@H](CO)O1` reads 25 µg/mL (≈ 158 µM).

In data set [2], `CC(=O)OC[C@H]1O[C@H](OCCC(C)C)C=CC1=O` came in with a CC50 at 24 h of 19.8 µM. Also, the MIC in data set [1] was found to be 0.78 µg/mL (≈ 3.04 µM). The “Selectivity Index” value in data set [3] is 6.6. In data set [2], `CC(C)O[C@@H]1C=CC(=O)[C@@H](COC(=O)C(C)(C)C)O1` returned a CC50 at 24 h of 12.5 µM. The minimum inhibitory concentration (MIC) in data set [1] came out at 3.12 µg/mL (≈ 11.6 µM). In addition, the “Selectivity Index” value in data set [3] is given as 1.09. In the case of `CO[C@@H]1C=CC(=O)[C@@H](COC(=O)C(C)(C)C)O1`, inhibition of growth in data set [1] (MIC) required 6.25 µg/mL (≈ 25.8 µM).

`CC(C)O[C@@H]1C=C([C@H](O)c2ccc(C#N)cc2)C(=O)[C@@H](COC(=O)C(C)(C)C)O1`: inhibition of growth in data set [1] (MIC) required 6.25 µg/mL (≈ 15.6 µM). The same measure, in the same setting: the result for `Cc1ccc(S(=O)(=O)OC[C@H]2O[C@H](OC(C)C)C=C([C@H](O)c3ccc([N+](=O)[O-])cc3)C2=O)cc1` reads 6.25 µg/mL (≈ 12.7 µM); that for `CCCCCCCCCCO[C@@H]1C=CC(=O)[C@@H](COC(=O)C(C)(C)C)O1`, 12.5 µg/mL (≈ 33.9 µM); that for `CC(C)(C)O[C@@H]1C=CC(=O)[C@@H](COC(=O)C(C)(C)C)O1`, 6.25 µg/mL (≈ 22 µM). Turning to `CCCCCCCCCCO[C@@H]1C=C[C@H](O)[C@@H](CO)O1`, the outcome in data set [5] was inactive.

The compound `CCCCO[C@@H]1C=CC(=O)[C@@H](COC(=O)C(C)(C)C)O1` showed a 50% cytotoxic concentration (CC50) at 24 h in data set [2] of 42.5 µM. In data set [1], this compound came in with a minimum inhibitory concentration (MIC) of 3.12 µg/mL (≈ 11 µM). Besides, the “Selectivity Index” value in data set [3] was 3.85. `CCCCCCCCCCO[C@@H]1C=CC(=O)[C@@H](COC(C)=O)O1` registered an MIC in data set [1] of 6.25 µg/mL (≈ 19.1 µM). Same read-out and setting: for `CC(C)CO[C@@H]1C=C([C@H](O)c2ccc(C#N)cc2)C(=O)[C@@H](COC(=O)C(C)(C)C)O1` the value was 6.25 µg/mL (≈ 15 µM); for `CN[C@@H]1[C@H](O[C@H]2[C@H](O[C@H]3[C@H](O)[C@@H](O)[C@H](N=C(N)N)[C@@H](O)[C@@H]3N=C(N)N)O[C@@H](C)[C@]2(O)C=O)O[C@@H](CO)[C@H](O)[C@H]1O` [STREPTOMYCIN], 6 µg/mL (≈ 10.3 µM); for `CO[C@H]1/C=C/O[C@@]2(C)Oc3c(C)c(O)c4c(O)c(c(/C=N/N5CCN(C)CC5)c(O)c4c3C2=O)NC(=O)/C(C)=C\C=C\[C@H](C)[C@H](O)[C@@H](C)[C@@H](O)[C@@H](C)[C@H](OC(C)=O)[C@@H]1C` [RIFAMPIN], 2 µg/mL (≈ 2.43 µM). Compound `CC(=O)OC[C@H]1O[C@H](OCCC(C)C)C=C([C@H](O)c2ccc([N+](=O)[O-])cc2)C1=O` had a 50% cytotoxic concentration (CC50) at 24 h in data set [2] of 14.3 µM. The same compound gave an MIC in data set [1] of 3.12 µg/mL (≈ 7.67 µM). In addition, the “Selectivity Index” value in data set [3] is 1.8. As for `CC(C)O[C@@H]1C=CC(=O)[C@@H](CO)O1`, the MIC in data set [1] was 25 µg/mL (≈ 134 µM). Consider `CO[C@@H]1C=C([C@H](O)c2ccc(C#N)cc2)C(=O)[C@@H](COC(=O)C(C)(C)C)O1`, for which inhibition of growth in data set [1] (MIC) required 12.5 µg/mL (≈ 33.5 µM). The same measure, in the same setting: for `CC(=O)OC[C@H]1O[C@H](OCCC(C)C)C=C([C@H](O)c2ccc([N+](=O)[O-])cc2[N+](=O)[O-])C1=O` the value was 6.25 µg/mL (≈ 13.8 µM).

On to `Cc1ccc(S(=O)(=O)OC[C@H]2O[C@H](OC(C)C)C=CC2=O)cc1`, for which the CC50 at 24 h in data set [2] worked out at 13.4 µM. Also, the MIC in data set [1] was 3.12 µg/mL (≈ 9.18 µM). For the same compound, the “Selectivity Index” value in data set [3] was 1.4. As for `CC(C)CCO[C@H]1O[C@H](COC(=O)C(C)(C)C)C(=O)[C@@H]2O[C@H]12`, in data set [1], the MIC was determined as 12.5 µg/mL (≈ 39.8 µM). On the same count and under the same terms, for `CC(C)O[C@@H]1C=C(CO)C(=O)[C@@H](COC(=O)C(C)(C)C)O1` the value was 25 µg/mL (≈ 83.2 µM); for `CO[C@@H]1C=CC(=O)[C@@H](COC(C)=O)O1`, 6.25 µg/mL (≈ 31.2 µM). Still for that read-out and setting: the result for `CC(C)(C)O[C@@H]1C=CC(=O)[C@@H](CO)O1` reads 25 µg/mL (≈ 125 µM). As for `CC(=O)OCC1=C[C@@H](OCCC(C)C)O[C@H](COC(=O)C(C)(C)C)C1=O`, the result in data set [5] was inactive. The compound `CC(C)CCO[C@@H]1C=C(CO)C(=O)[C@@H](COC(=O)C(C)(C)C)O1` showed an MIC in data set [1] of 25 µg/mL (≈ 76.1 µM). `CC(C)CCO[C@@H]1C=CC(=O)[C@@H](COC(=O)C(C)(C)C)O1` yielded a CC50 at 24 h in data set [2] of 36 µM. The Growth_index in data set [6] and in data set [7] was 10 throughout. For the same compound, the MIC in data set [1] and in data set [8] was 0.78 µg/mL (≈ 2.61 µM) throughout. Moreover, the “Selectivity Index” value in data set [3] is listed as 13.5. Regarding `CCCCCCO[C@@H]1C=CC(=O)[C@@H](COC(=O)C(C)(C)C)O1`, the CC50 at 24 h in data set [2] turned out to be 4.8 µM. In data set [1], this compound came in with an MIC of 3.12 µg/mL (≈ 10 µM). The “Selectivity Index” value in data set [3] is recorded as 0.48.
